Marks after values point to notes of the source that are not given here.
Legend:
Assay type in all cases: cell-based
[1] = test system: Salmonella typhimurium TA1535; assay: Ames Salmonella/microsomal mutagenicity assay; conditions: presence of S9 mix, spontaneous 67.0±6.1
[2] = test system: Salmonella typhimurium TA1535; assay: Cytotoxicity in liquid medium; conditions: mean ± SEM
Summary of the method: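 TA1535 was grown in broth microdilution with test compound at 25, 50 or 100 µM. Viability was expressed as % of untreated control (mean ± SEM), triplicate.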

[3] = test system: Salmonella typhimurium TA1535; assay: Antimutagenicity assay against sodium azide; conditions: for NaN3 mutagenicity (revertant colonies/plate; mean ± SEM): NaN3 2 μg/plate, spontaneous 29.3±5.3
Summary of the method: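 TA1535 was exposed to test compound at 10 or 20 µM with NaN₃ (2 µg/plate) in two schemes. In pre-exposure, compound and bacteria were shaken 30 min at 37°C before mutagen was added. In co-exposure, bacteria, mutagen and compound were incubated together 30 min at 37°C. Cells were then plated on minimal glucose agar, and revertants counted at 48 h, in triplicate. Mutant frequency = mutant colonies/viable colonies.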

[4] = test system: Salmonella typhimurium TA1535; assay: Antimutagenicity assay against benzo[a]pyrene with S9 mix; conditions: for B[a]P mutagenicity (revertant colonies/plate; mean ± SEM): B[a]P 20 μM + S9 mix, spontaneous 105.0±13.1; for Mutant frequency (benzo[a]pyrene): mutant colonies/viable colonies
[5] = co-exposure, 10 μM, mutant colonies/viable colonies
[6] = co-exposure, 20 μM, mutant colonies/viable colonies
[7] = pre-exposure, 10 μM, mutant colonies/viable colonies
[8] = pre-exposure, 20 μM, mutant colonies/viable colonies

SMILES | Fluoroarylbichalcophene mutagenicity (revertant colonies/plate; mean ± SEM) ([1]; 10 μM) [revertant colonies/plate] | Fluoroarylbichalcophene mutagenicity (revertant colonies/plate; mean ± SEM) ([1]; 20 μM) [revertant colonies/plate] | Viability at fluoroarylbichalcophene concentrations (% of control) ([2]; 25 μM) | Viability at fluoroarylbichalcophene concentrations (% of control) ([2]; 50 μM) | Viability at fluoroarylbichalcophene concentrations (% of control) ([2]; 100 μM) | NaN3 mutagenicity (revertant colonies/plate; mean ± SEM) ([3]; co-exposure, 10 μM) [revertant colonies/plate] | Mutant frequency (sodium azide) [3, 5] | NaN3 mutagenicity (revertant colonies/plate; mean ± SEM) ([3]; co-exposure, 20 μM) [revertant colonies/plate] | Mutant frequency (sodium azide) [3, 6] | NaN3 mutagenicity (revertant colonies/plate; mean ± SEM) ([3]; pre-exposure, 10 μM) [revertant colonies/plate] | Mutant frequency (sodium azide) [3, 7] | NaN3 mutagenicity (revertant colonies/plate; mean ± SEM) ([3]; pre-exposure, 20 μM) [revertant colonies/plate] | Mutant frequency (sodium azide) [3, 8] | B[a]P mutagenicity (revertant colonies/plate; mean ± SEM) ([4]; co-exposure, 10 μM) [revertant colonies/plate] | Mutant frequency (benzo[a]pyrene) ([4]; co-exposure, 10 μM) | B[a]P mutagenicity (revertant colonies/plate; mean ± SEM) ([4]; co-exposure, 20 μM) [revertant colonies/plate] | B[a]P mutagenicity (revertant colonies/plate; mean ± SEM) ([4]; pre-exposure, 10 μM) [revertant colonies/plate] | Mutant frequency (benzo[a]pyrene) ([4]; pre-exposure, 10 μM) | B[a]P mutagenicity (revertant colonies/plate; mean ± SEM) ([4]; pre-exposure, 20 μM) [revertant colonies/plate] | Mutant frequency (benzo[a]pyrene) ([4]; pre-exposure, 20 μM) | other results
Cl.N=C(N)c1ccc(-c2ccc(-c3ccco3)o2)cc1F [Compound 5b, 4-(2,2′-Bifuran-5-yl)-2-fluorobenzamidine hydrochloride salt] | 68.7±4.0 | 65.0±4.9 | 101.7±11.3 % of control | 62.0±5.5 ^a % of control | 36.7±2.8 ^a % of control | 26.0±2.0 | 0.50 | 21.7±2.5 | 0.43 | 126.7±11.2 | 2.45 | 40.3±6.5 | 0.79 | 213.7±15.8 | 3.38 | 166.0±6.6 | 178.0±8.2 | 2.81 | 163.0±7.9 | 2.53 | Antimutagenic potential against NaN3 ([3]; pre-exposure, only at 20 μM): strong (40% or more reduction means strong antimutagenic activity); Mutant frequency (benzo[a]pyrene) ([4]; co-exposure, 20 μM): 2.58
Cl.N=C(N)c1ccc(-c2ccc(-c3cccs3)o2)cc1F [Compound 5d, 2-Fluoro-4-(5-(thiophen-2-yl)furan-2-yl)benzamidine hydrochloride salt] | 65.0±7.0 | 67.7±6.0 | 105.7±4.6 % of control | 65.3±3.9 ^a % of control | 49.3±3.8 ^a % of control | 43.3±6.8 | 0.76 | 20.0±1.0 | 0.40 | 65.0±5.0 | 1.14 | 44.3±4.5 | 0.88 | 109.7±8.3 |  | 101.0±6.0 | 261.0±8.5 | 4.19 | 216.7±14.3 | 3.28 | 
N#Cc1ccc(-c2ccc(-c3cccs3)o2)cc1F [Compound 4d, 2-Fluoro-4-(5-(thiophen-2-yl)furan-2-yl)benzonitrile] | 68.7±6.0 | 67.7±6.1 | 71.7±5.0 % of control | 59.7±4.7 ^a % of control | 3.0±0.2 ^a % of control | 47.7±2.7 | 0.92 | 49.7±6.4 | 0.94 | 36.0±2.7 | 0.69 | 29.7±4.0 | 0.56 | 287.7±16.0 | 4.38 | 204.0±5.3 | 271.0±16.5 | 4.12 | 271.0±12.2 | 4.37 | Mutant frequency (benzo[a]pyrene) ([4]; co-exposure, 20 μM): 3.29; Antimutagenic potential against B[a]P ([4]; co-exposure, low concentration investigated): no significant activity
[N-]=[N+]=[N-].[Na+] [NaN3, sodium azide, reference compound] |  |  |  |  |  |  |  |  |  |  |  |  |  |  |  |  |  |  |  |  | Mutant frequency, NaN3 alone ([3]; NaN3 without fluoroarylbichalcophene, mutant colonies/viable colonies): 2.65 (100)
